Measurements: ChEMBL document CHEMBL2396529, “Synthesis and anticancer mechanism investigation of dual Hsp27 and tubulin inhibitors” (J Med Chem, 2013)
Active and inactive are the calls of the source. The calls are words filed in the database; no cut-off is given here.

What was measured:
SK-BR-3 [1] = test: Effect on HSP70 protein level human SKBR3 cells at 5 to 15 nM after 24 hrs by Western blotting analysis; type: functional, cell-based
SK-BR-3 [2] = test: Effect on EIF4E protein level human SKBR3 cells at 5 to 15 nM after 24 hrs by Western blotting analysis; type: functional, cell-based
SK-BR-3 [3] = test: Effect on STAT3 protein level human SKBR3 cells at 5 to 15 nM after 24 hrs by Western blotting analysis; type: functional, cell-based
SK-BR-3 [4] = test: Effect on HER2 protein level human SKBR3 cells at 5 to 15 nM after 24 hrs by Western blotting analysis; type: functional, cell-based
SK-BR-3 [5] = test: Induction of HSP27 phosphorylation in human SKBR3 cells at 5 to 15 nM after 24 hrs by Western blotting analysis; type: functional, cell-based
In short: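 SKBR-3 cells exposed to 5, 10 and 15 nM for 24 h against DMSO, then lysed, sonicated and spun at 12000g for 10 min. 30 μg protein run on 10% SDS-PAGE and transferred to PVDF. Blocked with 5% milk in PBST, probed with specific primary antibodies and an HRP secondary. pHsp27 bands quantified and normalised to β-actin.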

[6] = molecular target: Heat shock protein beta-1 (Homo sapiens) (UniProt P04792); test: Inhibition of HSP27 (unknown origin) assessed as increase in DTT-induced insulin B chain aggregation at 10 uM incubated for 5 mins prior to DTT-treatment measured after 30 mins by spectrophotometric analysis relative to control
Chain of Heat shock protein beta-1 (Homo sapiens) (P04792 whole entry): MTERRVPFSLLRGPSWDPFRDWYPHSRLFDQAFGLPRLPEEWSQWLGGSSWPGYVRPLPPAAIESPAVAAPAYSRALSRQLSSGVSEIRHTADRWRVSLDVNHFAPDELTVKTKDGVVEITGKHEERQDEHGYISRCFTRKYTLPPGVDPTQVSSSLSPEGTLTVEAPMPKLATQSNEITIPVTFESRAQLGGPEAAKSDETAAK

Bos taurus [7] = organism: Bos taurus; test: Inhibition of bovine brain tubulin polymerization after 20 mins by spectrophotometric analysis in presence of GTP
SK-BR-3 [8] = test: Induction of apoptosis in human SKBR3 cells assessed as increase in cleaved PARP protein level at 5 to 15 nM after 24 hrs by Western blotting analysis; type: functional, cell-based
In short: (§1)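 SKBR-3 cells treated 24 h with 5, 10 and 15 nM against DMSO. Lysates (60 μg protein) resolved on 10% SDS-PAGE, transferred to PVDF, blocked in 5% milk/PBST and immunoblotted for cleaved caspase 3 and cleaved PARP with an HRP secondary.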

SK-BR-3 [9] = test: Induction of apoptosis in human SKBR3 cells assessed as increase in cleaved caspase-3 protein level at 5 to 15 nM after 24 hrs by Western blotting analysis; type: functional, cell-based; in short: as §1
SK-BR-3 [10] = test: Cell cycle arrest in human SKBR3 cells assessed as accumulation at G2/M phase at 5 nM after 24 hrs by propidium iodide staining-based FACS flow cytometric analysis (reference value: 10.77%); type: functional
SK-BR-3 [11] = test: Cell cycle arrest in human SKBR3 cells assessed as accumulation at G2/M phase at […] after 24 hrs by propidium iodide staining-based FACS flow cytometric analysis (reference value: 10.77%); type: functional
SK-BR-3 [12] = test: Cell cycle arrest in human SKBR3 cells assessed as accumulation at G2/M phase at 1 nM after 24 hrs by propidium iodide staining-based FACS flow cytometric analysis (reference value: 10.77%); type: functional
SK-BR-3 [13] = test: Cell cycle arrest in human SKBR3 cells assessed as accumulation at S phase at 5 nM after 24 hrs by propidium iodide staining-based FACS flow cytometric analysis (reference value: 16.34%); type: functional
SK-BR-3 [14] = test: Cell cycle arrest in human SKBR3 cells assessed as accumulation at S phase at […] after 24 hrs by propidium iodide staining-based FACS flow cytometric analysis (reference value: 16.34%); type: functional
SK-BR-3 [15] = test: Cell cycle arrest in human SKBR3 cells assessed as accumulation at S phase at 1 nM after 24 hrs by propidium iodide staining-based FACS flow cytometric analysis (reference value: 16.34%); type: functional
SK-BR-3 [16] = test: Cell cycle arrest in human SKBR3 cells assessed as accumulation at G1 phase at 5 nM after 24 hrs by propidium iodide staining-based FACS flow cytometric analysis (reference value: 69.63%); type: functional
SK-BR-3 [17] = test: Cell cycle arrest in human SKBR3 cells assessed as accumulation at G1 phase at […] after 24 hrs by propidium iodide staining-based FACS flow cytometric analysis (reference value: 69.63%); type: functional
SK-BR-3 [18] = test: Cell cycle arrest in human SKBR3 cells assessed as accumulation at G1 phase at 1 nM after 24 hrs by propidium iodide staining-based FACS flow cytometric analysis (reference value: 69.63%); type: functional
SK-BR-3 [19] = test: Cell cycle arrest in human SKBR3 cells assessed as accumulation at subG1 phase at 5 nM after 24 hrs by propidium iodide staining-based FACS flow cytometric analysis (reference value: 3.23%); type: functional
SK-BR-3 [20] = test: Cell cycle arrest in human SKBR3 cells assessed as accumulation at subG1 phase at […] after 24 hrs by propidium iodide staining-based FACS flow cytometric analysis (reference value: 3.23%); type: functional
SK-BR-3 [21] = test: Cell cycle arrest in human SKBR3 cells assessed as accumulation at subG1 phase at 1 nM after 24 hrs by propidium iodide staining-based FACS flow cytometric analysis (reference value: 3.23%); type: functional
SK-BR-3 [22] = test: Antiproliferative activity against human SKBR3 cells after 48 hrs by MTT assay; type: functional, cell-based; settings: SK-BR-3, 48 h
In short: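 MTT assay on SKBR-3 cells (RPMI 1640, 10% heat-inactivated FBS, 37 °C, 5% CO2), seeded 24 h before dosing, then exposed 48 h to a concentration series in DMSO (final ≤0.1%) with vehicle-matched controls. Afterwards 0.5 mg/mL MTT for 2 h, formazan dissolved in DMSO, A570 read, six replicates. IC50 from nonlinear regression.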

Bos taurus [23] = organism: Bos taurus; test: Inhibition of bovine brain tubulin polymerization at 1 uM after 15 mins by spectrophotometric analysis relative to control in presence of GTP
Bos taurus [24] = organism: Bos taurus; test: Inhibition of bovine brain tubulin polymerization at 10 nM after 15 mins by spectrophotometric analysis relative to control in presence of GTP
Bos taurus [25] = organism: Bos taurus; test: Inhibition of bovine brain tubulin polymerization at 100 nM after 15 mins by spectrophotometric analysis relative to control in presence of GTP
SK-BR-3 [26] = test: Effect on total HSP27 protein level human SKBR3 cells at 5 to 15 nM after 24 hrs by Western blotting analysis; type: functional, cell-based
SK-BR-3 [27] = test: Cell cycle arrest in human SKBR3 cells assessed as accumulation at G2/M phase at 50 nM after 24 hrs by propidium iodide staining-based FACS flow cytometric analysis (reference value: 10.77%); type: functional
SK-BR-3 [28] = test: Cell cycle arrest in human SKBR3 cells assessed as accumulation at S phase at 50 nM after 24 hrs by propidium iodide staining-based FACS flow cytometric analysis (reference value: 16.34%); type: functional
SK-BR-3 [29] = test: Cell cycle arrest in human SKBR3 cells assessed as accumulation at G1 phase at 50 nM after 24 hrs by propidium iodide staining-based FACS flow cytometric analysis (reference value: 69.63%); type: functional
SK-BR-3 [30] = test: Cell cycle arrest in human SKBR3 cells assessed as accumulation at subG1 phase at 50 nM after 24 hrs by propidium iodide staining-based FACS flow cytometric analysis (reference value: 3.23%); type: functional

In the case of `COc1ccc(C(=O)Nc2ccc(N(C)S(C)(=O)=O)c(OCc3cc(OC)ccc3OC)c2)cc1`, the Activity (SK-BR-3 [1]) is reported as “inactive”, the Activity (SK-BR-3 [2]) is reported as “inactive” and the Activity (SK-BR-3 [3]) is reported as “inactive”. For the same compound, the Activity (SK-BR-3 [4]) was “inactive”, the Activity (SK-BR-3 [5]) was “Active” and the inhibition [6] was 9%. For the same compound, the inhibition (Bos taurus [7]) was “Dose-dependent effect”, the Activity (SK-BR-3 [8]) was “Active” and the Activity (SK-BR-3 [9]) was “Active”. It also gave an Activity (SK-BR-3 [10]) of 25.47%, an Activity (SK-BR-3 [11]) of 28.57% and an Activity (SK-BR-3 [12]) of 12.78%. For the same compound, the Activity (SK-BR-3 [13]) was 8.83%, the Activity (SK-BR-3 [14]) was 8.92% and the Activity (SK-BR-3 [15]) was 8.71%. The Activity (SK-BR-3 [16]) was 32.02%, the Activity (SK-BR-3 [17]) was 34.91% and the Activity (SK-BR-3 [18]) was 61.21%. It also gave an Activity (SK-BR-3 [19]) of 33.54%, an Activity (SK-BR-3 [20]) of 27.43% and an Activity (SK-BR-3 [21]) of 17.1%. The IC50 (SK-BR-3 [22]) was 2.56 nM, the inhibition (Bos taurus [23]) was 66% and the inhibition (Bos taurus [24]) was 5%. It also gave an inhibition (Bos taurus [25]) of 19%.
For `COc1ccc(OC)c(COc2cc(NC(=O)c3ccc(I)cc3)ccc2N(C)S(C)(=O)=O)c1`, the Activity (SK-BR-3 [1]) was “inactive”, the Activity (SK-BR-3 [2]) was “inactive” and the Activity (SK-BR-3 [3]) was “inactive”. For the same compound, the Activity (SK-BR-3 [4]) was “inactive”, the Activity (SK-BR-3 [26]) was “inactive” and the Activity (SK-BR-3 [5]) was “Active”. For the same compound, the inhibition [6] was 27%, the inhibition (Bos taurus [7]) was “Dose-dependent effect” and the Activity (SK-BR-3 [8]) was “Active”. For the same compound, the Activity (SK-BR-3 [9]) was “Active”, the Activity (SK-BR-3 [27]) was 24.32% and the Activity (SK-BR-3 [10]) was 13.76%. The Activity (SK-BR-3 [11]) was 8.1%, the Activity (SK-BR-3 [12]) was 9.24% and the Activity (SK-BR-3 [28]) was 11.39%. For the same compound, the Activity (SK-BR-3 [13]) was 9.51%, the Activity (SK-BR-3 [14]) was 9.49% and the Activity (SK-BR-3 [15]) was 8.45%. It also gave an Activity (SK-BR-3 [29]) of 31.22%, an Activity (SK-BR-3 [16]) of 51.84% and an Activity (SK-BR-3 [17]) of 60.08%. For the same compound, the Activity (SK-BR-3 [18]) was 66.68%, the Activity (SK-BR-3 [30]) was 32.88% and the Activity (SK-BR-3 [19]) was 24.27%. For the same compound, the Activity (SK-BR-3 [20]) was 22.02%, the Activity (SK-BR-3 [21]) was 14.73% and the IC50 (SK-BR-3 [22]) was 1.21 nM. The inhibition (Bos taurus [23]) was 64%.
